From ChEMBL document CHEMBL4000190, “Novel trifluoromethylated 9-amino-3,4-dihydroacridin-1(2H)-ones act as covalent poisons of human topoisomerase IIα” (Bioorg Med Chem Lett, 2017)
Calls of active or inactive are those of the source. The rule behind the calls is not given here.

Legend:
[1] = target: DNA topoisomerase 2-alpha (Homo sapiens) (UniProt P11388); assay: (§1) Poison activity at recombinant human topoisomerase-2alpha expressed in Saccharomyces cerevisiae JEL1 harboring topoisomerase1 deletion mutant assessed as increase in double stranded DNA cleavage at 1 mM using supercoiled pBR322 DNA as substrate preincubated for 1 to 5 mins followed by substrate addition measured after 6 mins by ethidium bromide staining based agarose gel electrophoresis
Chain of DNA topoisomerase 2-alpha (Homo sapiens) (P11388 whole entry, the tested form may be a part): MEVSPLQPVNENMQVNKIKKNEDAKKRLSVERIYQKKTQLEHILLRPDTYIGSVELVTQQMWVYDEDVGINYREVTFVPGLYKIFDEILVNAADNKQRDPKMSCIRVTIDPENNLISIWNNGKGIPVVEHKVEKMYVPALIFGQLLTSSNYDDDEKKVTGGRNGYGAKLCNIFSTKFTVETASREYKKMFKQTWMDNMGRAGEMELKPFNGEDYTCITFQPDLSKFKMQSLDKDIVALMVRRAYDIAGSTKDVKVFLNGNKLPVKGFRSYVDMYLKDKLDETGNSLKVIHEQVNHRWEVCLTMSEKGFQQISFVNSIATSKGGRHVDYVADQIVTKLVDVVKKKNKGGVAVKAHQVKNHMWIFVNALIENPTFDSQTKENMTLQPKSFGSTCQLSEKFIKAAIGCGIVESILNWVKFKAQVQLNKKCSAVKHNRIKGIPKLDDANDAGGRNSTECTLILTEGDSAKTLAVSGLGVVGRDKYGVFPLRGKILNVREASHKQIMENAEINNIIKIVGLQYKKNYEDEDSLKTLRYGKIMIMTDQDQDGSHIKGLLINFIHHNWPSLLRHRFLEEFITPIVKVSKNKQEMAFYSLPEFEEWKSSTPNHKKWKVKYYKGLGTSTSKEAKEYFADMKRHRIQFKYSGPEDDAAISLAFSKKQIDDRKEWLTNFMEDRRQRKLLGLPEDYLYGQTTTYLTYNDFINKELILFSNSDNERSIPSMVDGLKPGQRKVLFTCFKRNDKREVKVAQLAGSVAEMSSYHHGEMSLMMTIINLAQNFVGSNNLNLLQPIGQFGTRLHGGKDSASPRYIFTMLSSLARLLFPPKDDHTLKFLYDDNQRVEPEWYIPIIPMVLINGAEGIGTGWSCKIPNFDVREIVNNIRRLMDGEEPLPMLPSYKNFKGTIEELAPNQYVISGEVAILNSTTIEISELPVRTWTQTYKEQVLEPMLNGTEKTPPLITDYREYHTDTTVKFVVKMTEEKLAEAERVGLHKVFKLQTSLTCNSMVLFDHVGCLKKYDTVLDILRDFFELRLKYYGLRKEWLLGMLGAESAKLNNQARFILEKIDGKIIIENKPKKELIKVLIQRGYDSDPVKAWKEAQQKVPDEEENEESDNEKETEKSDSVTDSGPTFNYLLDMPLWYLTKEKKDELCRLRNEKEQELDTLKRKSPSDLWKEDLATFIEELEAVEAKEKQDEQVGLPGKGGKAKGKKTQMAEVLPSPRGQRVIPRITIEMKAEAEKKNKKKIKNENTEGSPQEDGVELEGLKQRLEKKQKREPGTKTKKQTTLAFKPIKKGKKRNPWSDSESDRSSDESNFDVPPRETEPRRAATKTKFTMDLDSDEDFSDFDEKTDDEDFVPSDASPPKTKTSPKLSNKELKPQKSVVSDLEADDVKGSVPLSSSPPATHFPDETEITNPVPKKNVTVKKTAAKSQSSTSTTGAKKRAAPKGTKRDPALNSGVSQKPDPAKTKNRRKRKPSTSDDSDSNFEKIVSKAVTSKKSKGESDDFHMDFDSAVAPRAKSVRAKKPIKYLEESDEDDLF
Summary of the method: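 Topoisomerase IIα was preincubated with 1 mM compound for 1–5 min, then the cleavage reaction was started by adding DNA. Cleavage was followed against preincubation time.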

[2] = target: DNA topoisomerase 2-alpha (Homo sapiens) (UniProt P11388); assay: Poison activity at recombinant human topoisomerase-2alpha expressed in Saccharomyces cerevisiae JEL1 harboring topoisomerase1 deletion mutant assessed as concentration required to triple the level of DNA cleavage complex relative to basal level using supercoiled pBR322 DNA as substrate measured after 6 mins by ethidium bromide staining based agarose gel electrophoresis
Summary of the method: (§2)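 Enhancement of topoisomerase IIα-mediated double-stranded cleavage of negatively supercoiled DNA, measured over a compound concentration range. Cleavage is expressed relative to the baseline of enzyme without compound.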

Bos taurus = species on record: Bos taurus; assay: Activity at calf thymus DNA topoisomerase-1 assessed as DNA intercalation by measuring band shift at 1 mM using pBR322 DNA as substrate measured after 15 mins by ethidium bromide staining based agarose gel electrophoresis relative to control
Summary of the method: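 Topoisomerase I relaxation of negatively supercoiled DNA in the presence of compound. Intercalation is read as a shift of topoisomer bands toward the supercoiled position. Controls are DNA alone and DNA plus topoisomerase I without compound. Gel representative of three independent experiments.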

[3] = target: DNA topoisomerase 2-alpha (Homo sapiens) (UniProt P11388); assay: Inhibition of recombinant human topoisomerase-2alpha mediated DNA ligation expressed in Saccharomyces cerevisiae JEL1 harboring topoisomerase1 deletion mutant at 1 mM measured after 6 mins by ethidium bromide staining based agarose gel electrophoresis
Summary of the method: (§3)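 Topoisomerase IIα-mediated DNA ligation measured with or without 1 mM compound; controls at 50 µM. Mean ± standard deviation of at least three independent experiments.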

[4] = target: DNA topoisomerase 2-alpha (Homo sapiens) (UniProt P11388); assay: as §1, with “in presence of reducing agent DTT” for “preincubated for 1 to 5 mins followed by substrate addition”
Summary of the method: (§4)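 Topoisomerase IIα DNA cleavage with 1 mM compound, run without and with 0.5 mM DTT. Controls are no-compound and 50 µM reactions. Mean ± standard deviation of at least three independent experiments.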

[5] = target: DNA topoisomerase 2-alpha (Homo sapiens) (UniProt P11388); assay: Poison activity at recombinant human topoisomerase-2alpha catalytic domain (431 to 1193 residues) assessed as increase in double stranded DNA cleavage at 1 mM using supercoiled pBR322 DNA as substrate measured after 6 mins by ethidium bromide staining based agarose gel electrophoresis
Summary of the method: (§5)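 Double-stranded DNA cleavage by full-length topoisomerase IIα and by the catalytic core (lacking N- and C-terminal domains), run in parallel. Compounds at 1 mM; controls at 50 µM; a no-compound baseline is included. Mean ± SD of ≥3 independent experiments.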

[6] = target: DNA topoisomerase 2-alpha (Homo sapiens) (UniProt P11388); assay: Poison activity at recombinant human topoisomerase-2alpha expressed in Saccharomyces cerevisiae JEL1 harboring topoisomerase1 deletion mutant assessed as double stranded DNA cleavage using supercoiled pBR322 DNA as substrate at 1000 uM measured after 6 mins by ethidium bromide staining based agarose gel electrophoresis relative to control; summary of the method: as §2
[7] = target: DNA topoisomerase 2-alpha (Homo sapiens) (UniProt P11388); assay: (§6) Poison activity at recombinant human topoisomerase-2alpha expressed in Saccharomyces cerevisiae JEL1 harboring topoisomerase1 deletion mutant assessed as increase in double stranded DNA cleavage up to 1000 uM using supercoiled pBR322 DNA as substrate measured after 6 mins by ethidium bromide staining based agarose gel electrophoresis relative to control; summary of the method: as §2
[8] = target: DNA topoisomerase 2-alpha (Homo sapiens) (UniProt P11388); assay: Inhibition of recombinant human topoisomerase-2alpha mediated DNA ligation expressed in Saccharomyces cerevisiae JEL1 harboring topoisomerase1 deletion mutant at 50 uM measured after 6 mins by ethidium bromide staining based agarose gel electrophoresis; summary of the method: as §3
[9] = target: DNA topoisomerase 2-alpha (Homo sapiens) (UniProt P11388); assay: as §6, with “at 50” for “up to 1000”, “substrate in presence of reducing agent DTT” for “substrate”, “electrophoresis” for “electrophoresis relative to control”; summary of the method: as §4
[10] = target: DNA topoisomerase 2-alpha (Homo sapiens) (UniProt P11388); assay: Poison activity at recombinant human topoisomerase-2alpha catalytic domain (431 to 1193 residues) assessed as increase in double stranded DNA cleavage at 50 uM using supercoiled pBR322 DNA as substrate measured after 6 mins by ethidium bromide staining based agarose gel electrophoresis; summary of the method: as §5

Compound: Cc1ccc2c(N)c3c(nc2c1)CC(C(F)(F)F)CC3=O (stereo not given)
- Activity [1]: Active
- Activity [2]: 800 µM
- Activity (Bos taurus): Active
- inhibition [3]: inactive
- Activity [4]: inactive
- Activity [5]: inactive

Compound: Nc1c2c(nc3ccc(Br)cc13)CC(C(F)(F)F)CC2=O (stereo not given)
- Activity [1]: Active
- Activity [2]: 90 µM
- Activity [6]: < 35%
- Activity (Bos taurus): Active
- inhibition [3]: inactive
- Activity [4]: inactive
- Activity [5]: inactive
- fold change (FC) [7]: 5.5 to 8.5

Compound: Nc1c2c(nc3ccc(Cl)cc13)CC(C(F)(F)F)CC2=O (stereo not given)
- Activity [1]: Active
- Activity [2]: 85 µM
- Activity [6]: < 35%
- Activity (Bos taurus): Active
- inhibition [3]: inactive
- Activity [4]: inactive
- Activity [5]: inactive
- fold change (FC) [7]: 5.5 to 8.5

Compound: Nc1c2c(nc3ccccc13)CC(C(F)(F)F)CC2=O (stereo not given)
- Activity [1]: Active
- Activity [2]: 155 µM
- Activity (Bos taurus): Active
- inhibition [3]: inactive
- Activity [4]: inactive
- Activity [5]: inactive
- fold change (FC) [7]: 5.5 to 8.5

Compound: O=C1CC(C(F)(F)F)Cc2nc3ccccc3cc21 (stereo not given)
- Activity [2]: > 1000 µM
- Activity (Bos taurus): Active
- inhibition [3]: inactive
- fold change (FC) [7]: 5.5 to 8.5

Compound: Nc1c2c(nc3ccc([N+](=O)[O-])cc13)CC(C(F)(F)F)CC2=O (stereo not given)
- Activity [2]: > 1000 µM
- Activity (Bos taurus): Active
- inhibition [3]: inactive

Compound: COc1cc([C@@H]2c3cc4c(cc3[C@@H](O[C@@H]3O[C@@H]5CO[C@@H](C)O[C@H]5[C@H](O)[C@H]3O)[C@H]3COC(=O)[C@H]23)OCO4)cc(OC)c1O
- Activity [2]: 32 µM
- inhibition [8]: Active

Compound: COc1cc(NS(C)(=O)=O)ccc1Nc1c2ccccc2nc2ccccc12
- Activity [9]: Active
- Activity [2]: 8.5 µM
- Activity [10]: Active
- inhibition [8]: Active

Compound: Nc1c2c(nc3ccc(F)cc13)CC(C(F)(F)F)CC2=O (stereo not given)
- Activity [2]: 520 µM
- Activity [6]: < 35%
- Activity (Bos taurus): Active
- inhibition [3]: inactive
- Activity [4]: inactive
- Activity [5]: inactive
- fold change (FC) [7]: 5.5 to 8.5

Compound: c1ccc2nc3ccccc3cc2c1
- Activity [2]: > 1000 µM
